Test results reported in ChEMBL document CHEMBL1133838, “Novel 5-vinyl pyrimidine nucleosides with potent anti-hepatitis B virus activity” (Bioorg Med Chem Lett, 2001).
Values after ≈ are worked out from the molar mass of the structure shown.

Legend:
Vero [1] = experiment: Concentration required to inhibit plaque formation by HSV-1 strain KOSSB (TK-) in monolayers of vero cells; format: functional, cell-based; settings: Chlorocebus sabaeus
In short: (§1)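 Vero cells seeded one day ahead. Infected with HSV-1 KOS (TK+) or TK-deficient KOSSB at ~100 PFU/well for 1 h at 37 °C. Inoculum replaced by medium with serial drug dilutions in duplicate, then refined by 1:2 dilutions. Acyclovir control at 5 and 1 μg/mL (TK+) or 50, 25, 10, 1 μg/mL (TK−). After 48 h at 37 °C, fixed with methanol and Giemsa-stained. Plaques counted against no-drug wells for EC50.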

Vero [2] = experiment: Concentration required to inhibit plaque formation by HSV-1 strain KOS (TK+) in monolayers of vero cells; format: functional, cell-based; settings: Chlorocebus sabaeus; in short: as §1
Homo sapiens [3] = organism: Homo sapiens; experiment: Concentration required to reduce the proliferation of PHA stimulated human peripheral blood T lymphocytes; format: functional
In short: (§2)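 Fresh human peripheral blood T lymphocytes stimulated with PHA and grown with drug. Cellular DNA synthesis followed by [methyl-3H]thymidine incorporation. Value is the concentration (μg/mL) reducing proliferation to 50% of untreated PHA-stimulated controls. Tested up to 50 μg/mL.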

Duck hepatitis B virus = experiment: Percent inhibition of viral DNA in the presence of 10 ug/mL compound compared to untreated infected controls in duck hepatocytes
Nucleic Acid = experiment: Concentration required to reduce the viral DNA in infected cells to 50% of untreated infected controls.; format: functional, cell-based; settings: Duck hepatitis B virus
In short: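 Confluent primary hepatocyte cultures from chronically DHBV-infected Pekin ducks treated with drug. Viral DNA in cells measured against untreated infected controls. EC50 in μg/mL. Three independent experiments, with the range of EC50 reported.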

Vero [4] = experiment: Compound was evaluated for cytotoxicity against stationary Vero cells using MTT assay; format: functional; settings: Chlorocebus sabaeus
In short: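 Stationary Vero cells exposed to drug for 3 days. Viability read by MTT assay against untreated controls. CC50 taken as the concentration (μg/mL) giving 50% loss of viability. ">" means 50% was not reached at the highest concentration tested.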

Homo sapiens [5] = organism: Homo sapiens; experiment: Concentration required to reduce the proliferation of PHA stimulated human peripheral blood T lymphocytes to 50% of untreated PHA Stimulated control; format: functional; in short: as §2

SMILES	EC50 (Nucleic Acid)	EC50 (Vero [1])	EC50 (Vero [2])	IC50 (Homo sapiens [3])	Inhibition (Duck hepatitis B virus)	CC50 (Vero [4])	IC50 (Homo sapiens [5])
C=Cc1cn(COCCO)c(=O)[nH]c1=O	> 10 µg/mL	> 50 µg/mL	> 25 µg/mL	> 50 µg/mL	40.6%	> 100 µg/mL	–
Nc1ccn([C@@H]2CSC(CO)O2)c(=O)n1 (single isomer, unassigned) [LAMIVUDINE]	0.01 µg/mL (≈ 0.0436 µM)	–	–	–	96%	> 100 µg/mL	> 50 µg/mL
Nc1nc2c(ncn2COCCO)c(=O)[nH]1 [ACYCLOVIR]	–	40 µg/mL (≈ 178 µM)	0.5 µg/mL (≈ 2.22 µM)	–	–	> 100 µg/mL	–

Now from value to compound, other results behind:

EC50 (Nucleic Acid)	SMILES	EC50 (Vero [1])	EC50 (Vero [2])	IC50 (Homo sapiens [3])	Inhibition (Duck hepatitis B virus)	CC50 (Vero [4])	IC50 (Homo sapiens [5])
3 µg/mL (≈ 12.5 µM)	C=Cc1cn(CCC(CO)CO)c(=O)[nH]c1=O	> 50 µg/mL	> 25 µg/mL	> 50 µg/mL	77.5%	> 100 µg/mL	–
1 µg/mL (≈ 4.13 µM)	C=Cc1cn(COC(CO)CO)c(=O)[nH]c1=O	> 50 µg/mL	> 25 µg/mL	> 50 µg/mL	81%	> 100 µg/mL	–
1.5 µg/mL (≈ 5.88 µM)	Nc1nc2c(ncn2COC(CO)CO)c(=O)[nH]1 [GANCICLOVIR]	–	–	–	–	–	–
0.3 µg/mL (≈ 1.18 µM)	Nc1nc(O)c2ncn(CCC(CO)CO)c2n1 [PENCICLOVIR]	–	–	–	–	–	–
